Among the data in ChEMBL document CHEMBL3421570, “Combinatorial Libraries As a Tool for the Discovery of Novel, Broad-Spectrum Antibacterial Agents Targeting the ESKAPE Pathogens” (J Med Chem, 2015) are Survival and Activity values, retold here.

Holding throughout (format): functional
The test system of experiment [1] is Staphylococcus aureus. As to the kind of experiment: Bactericidal activity against methicillin-resistant Staphylococcus aureus assessed as cell survival recovery at 0.001% measured after drug wash out after 120 mins by time kill assay. An outline of the steps:
(§1)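 MRSA from stationary phase was regrown 3 h in TSB and seeded at OD600 0.5. […] After 120 min, cells were centrifuged and washed, serially diluted and plated for CFU. Percent recovery is relative to no-drug controls.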

Experiment [2] relates to Staphylococcus aureus. As to the kind of experiment: Induction of bacterial cell lysis in methicillin-resistant Staphylococcus aureus assessed as cell recovery at 2% by time kill assay.
Experiment [3] has as its system Staphylococcus aureus. Put plainly: Bactericidal activity against methicillin-resistant Staphylococcus aureus assessed as cell survival recovery at 2% measured after drug wash out after 120 mins by time kill assay. An outline of the steps:
as §1

Consider `CC(C)(C)CC(C)(C)c1ccc(OCCOCC[N+](C)(C)Cc2ccccc2)cc1.[Cl-]` [BENZETHONIUM CHLORIDE], for which the Survival in the experiment on Staphylococcus aureus [1] was found to be 0%. Take `CCCCCCCCCCCCOS(=O)(=O)[O-].[Na+]` [SODIUM LAURYL SULFATE]: the Activity in the experiment on Staphylococcus aureus [2] amounted to 52%. In addition, the Survival in the experiment on Staphylococcus aureus [3] is recorded as 0%.
